hK5 inh: human KLK5 protease inhibitors, primary screen, biochemical, 1536-well. 210,000 compounds, 0.59% hits. recombinant hK5, fluorogenic AMC substrate cleavage. Kallikrein-5 (Homo sapiens), Q9Y337. inhibition, % at 5 µM;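 active = inhibition of 40% or more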
FXIIa inh 1536: human FXIIa protease inhibitors, primary screen, biochemical, 1536-well | Coagulation factor XII (Homo sapiens), P00748 | purified FXIIa, Boc-QGR-AMC fluorogenic substrate, 2 h | inhibition, % at 5 µM | 220,000 compounds, 0.3% hits | AID 800, 2007; in the data active = inhibition above about 40%
FXIa inh 1536: human FXIa protease inhibitors, primary screen, biochemical, 1536-well. inhibition, % at 5 µM. Coagulation factor XI (Homo sapiens), P03951. 220,000 compounds, 0.14% hits. purified FXIa, Boc-Glu-Ala-Arg-AMC fluorogenic substrate;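 active = inhibition of at least 40%; inactive = inhibition below 40%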;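 note: fluorescence of freed AMC excited at 355 nm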
Target sequence (P03951 19-387 limits assumed): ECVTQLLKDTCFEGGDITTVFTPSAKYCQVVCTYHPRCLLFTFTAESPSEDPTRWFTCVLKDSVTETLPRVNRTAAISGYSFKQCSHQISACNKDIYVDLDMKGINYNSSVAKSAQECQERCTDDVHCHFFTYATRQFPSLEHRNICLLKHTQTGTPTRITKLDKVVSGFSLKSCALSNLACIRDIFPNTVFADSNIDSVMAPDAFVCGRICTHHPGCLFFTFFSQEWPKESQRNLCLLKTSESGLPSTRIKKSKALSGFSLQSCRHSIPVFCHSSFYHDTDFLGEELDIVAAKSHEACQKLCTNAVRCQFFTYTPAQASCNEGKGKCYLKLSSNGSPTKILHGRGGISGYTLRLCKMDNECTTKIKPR
Target sequence (P03951 388-625 limits assumed): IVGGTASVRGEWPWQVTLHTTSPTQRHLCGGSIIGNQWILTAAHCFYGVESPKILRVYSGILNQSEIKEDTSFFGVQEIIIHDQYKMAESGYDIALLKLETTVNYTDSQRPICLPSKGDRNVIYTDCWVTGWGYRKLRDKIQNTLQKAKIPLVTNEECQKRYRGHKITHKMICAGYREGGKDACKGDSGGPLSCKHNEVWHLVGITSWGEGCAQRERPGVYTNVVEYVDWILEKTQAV
Thrombin inh: human alpha-thrombin inhibitors, primary screen, counter-screen for coagulation protease inhibitor project, biochemical, 1536-well, fluorogenic AMC substrate | Prothrombin (Homo sapiens), P00734 | Boc-VPR-AMC fluorogenic substrate cleavage | inhibition, % at 5 µM | 220,000 compounds, 0.26% hits | AID 1046, 2008;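 active = inhibition at or above 40%; inactive = inhibition below 40%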
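Material: human alpha-thrombin enzyme / Medium: pH 7.5 Tris (50 mM) with NaCl 150 mM, Tween 20 0.05% / Compound: single-point dosing at 5 µM, 0.2% DMSO / Incubation: enzyme reaction carried out at room temperature / Detection: AMC fluorescence, 355/460 nm / Read-out basis: percent inhibition scaled between no-compound controls and no-enzyme blanks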
Of the large screens only hits and unclear results are named; the others gave an inactive call. Hits are enriched below; roughly 1% of the tested compounds scored in any of these assays.

COc1ccc(S(=O)(=O)NC(C)C(=O)Nc2cccc(C(C)=O)c2)cc1 (stereo not given)	Thrombin inh 46.9
COc1cc(/C=C/[N+](=O)[O-])ccc1OCc1cccc(C(=O)O)c1	hK5 inh 43
O=C(CNC(=S)N(Cc1ccccc1)Cc1ccccc1F)NCCc1ccccc1	FXIIa inh 1536 41
COc1ccc(OC)c(CN2CCN(C(=O)c3cccs3)CC2)c1	none
COc1ccc(-c2csc(N3C(=O)C4C5c6ccccc6C(c6ccccc65)[C@@H]4C3=O)n2)cc1 (stereo not given in full)	none
COc1cc(NC(=O)COC(=O)c2n[nH]c3ccccc23)c(C)cc1[N+](=O)[O-]	none
CCCCc1ccc(NC(=O)C(=O)NCCN2CCN(Cc3ccc([N+](=O)[O-])cc3)CC2)cc1	none (no result: hK5 inh)
CSc1nc(-c2ccccc2)nc(N2CCCC2)c1C(C)=O	none
CCn1c(NC(=O)c2ccccc2F)c(-c2cccs2)c(=O)c2ccccc21	none
N#Cc1ccsc1NC(=O)CN(Cc1ccccc1)Cc1ccccc1	FXIa inh 1536 43
CO/N=C(\N)c1nonc1N	FXIa inh 1536 58
O=C(CSc1nnc(CSc2nc3ccccc3s2)o1)NC1CCCCC1	none
O=C1CC(c2ccccc2)CC(O)=C1C=NCCN1CCN(C(=S)Nc2cccc(Cl)c2)CC1 (stereo not given)	hK5 inh 44
COC(=O)c1ccc2nc(NC(=O)C(C)C)sc2c1	none
COc1ccc(C2CC2/C(C)=N/OC(=O)C2CC2)cc1 (stereo not given)	none
Cc1nn(-c2ccccc2)c(C)c1NC(=O)c1cccs1	hK5 inh 50
Cc1ccc(C)c(NC(=S)NCCc2c[nH]c3ccccc23)c1	hK5 inh 42.1
O=C(NCC(=O)N1CCN(S(=O)(=O)/C=C/c2ccccc2)CC1)c1ccccc1F	FXIIa inh 1536 56.7 (no result: Thrombin inh)
Cc1cccc(Nc2cc(=O)[nH]c(=O)[nH]2)c1C	FXIIa inh 1536 45
CCOC(=O)/C(C)=C1\NC(C)(C)Cc2ccccc21	FXIIa inh 1536 64.7
CCOC(=O)CSc1nnc(-c2ccccc2)o1	FXIa inh 1536 44
COc1ccccc1/C=C/C(=O)NCC(=O)n1nc(C)cc1C	none
O=c1oc(-c2ccc(Br)o2)nc2ccccc12	FXIIa inh 1536 46
COc1cc(/C=N/NC(=O)c2ccc(CN3C(=O)c4cccc5cccc3c45)cc2)cc(OC)c1O	FXIa inh 1536 50
Nc1nc(CN2CCCCC2)cs1	hK5 inh 62, Thrombin inh 104
COc1ccc(NC(=S)Nc2ccc3cn[nH]c3c2)cc1	Thrombin inh 49.0
Cc1c(NC(=O)c2ccccc2N)cccc1C(=O)O	none
C[C@@H](C(=O)N[C@H](C(=O)O)c1ccccc1)n1nnc2ccccc2c1=O	none
O=[N+]([O-])c1ccc(C2OCCO2)cc1CS(=O)(=O)c1ccccc1	none
COC(=O)c1nc(NC(C)=O)n[nH]1	FXIIa inh 1536 48.0
CC(C)OC(=O)CSc1ncnc2c1cnn2-c1ccccc1	none
O=C(NNc1c(Cl)cc(Cl)cc1Cl)c1n[nH]c(=O)c2ccccc12	FXIIa inh 1536 74
CC(=O)NC1CSCC1OC(C)=O (stereo not given)	hK5 inh 67
COC(=O)c1sc(N2C(=O)C(O)=C(C(=O)c3ccc(C)o3)C2c2ccc(F)cc2)nc1C (stereo not given)	hK5 inh 51.1
O=C(COC(=O)c1ccccc1Br)Nc1ccc(F)cc1	FXIIa inh 1536 41.3
CCOC(=O)CSc1snnc1-c1ccccc1	FXIIa inh 1536 58
COc1ccc2[nH]c(=O)c(CN(CCO)S(=O)(=O)c3ccc(C)cc3)cc2c1	none
Cc1csc(SCC(=O)Nc2c(C)n(C)n(-c3ccccc3)c2=O)n1	none
COc1ccc(N2C(=S)N=C(Nc3ccccc3)C23CCCCC3)cc1	Thrombin inh 101
N/C(=N\OCc1ccccc1)c1nonc1N	none
COc1ccc(N2CCN(C(=O)CSc3ncnc4c3cnn4-c3ccccc3C)CC2)cc1	none
CC1=C(C(=O)OCC2CCCO2)C(c2ccc(C)o2)C2=C(CC(c3ccc(N(C)C)cc3)CC2=O)N1 (stereo not given)	none
Cc1ccc(C)c(/C=N/Nc2nc3ccccc3c(=O)n2O)c1	none
Cc1cc(Nc2ccc(F)cc2F)n2nc(C)nc2n1	none
O=C(N/N=C/c1cc([N+](=O)[O-])ccc1O)c1cccc2cc[nH]c12	hK5 inh 60.3
COc1ccc(C)cc1NC(=O)C(Sc1nnc(Nc2cc(C)ccc2OC)s1)c1ccccc1 (stereo not given)	none
CC[N+]1(CC)CC2=Cc3c(ccc4ccccc34)C(C)C2C1 (stereo not given)	none
CC(=O)Nc1cccc(NC(=O)C2CCCN2C(=O)Nc2cccc(C)c2)c1 (stereo not given)	hK5 inh 41
CS(=O)(=O)c1ccc(Cl)c(NC(=O)COC(=O)CNC(=O)c2ccccc2)c1	FXIa inh 1536 42
COc1ccccc1-c1cc(C(=O)NCc2ccco2)no1	hK5 inh 48.3
Clc1ccc2oc(-c3ccccc3)cc(=NCCCN3CCOCC3)c2c1	Thrombin inh 52
Cc1ccc(C2CC(=O)C(C=NCCN3CCN(C(=S)Nc4ccc(F)cc4)CC3)=C(O)C2)cc1 (stereo not given)	none
Cc1ccc(Nc2ncccc2C(N)=O)cc1[N+](=O)[O-]	none
CC(=O)c1[nH]c(C)c(C(C)=O)c1C	hK5 inh 47
CCOC(=O)C1CCCN(c2c(NCCc3ccccc3)c(=O)c2=O)C1 (stereo not given)	none
CCOC(=O)CSc1ncc(-c2ccccc2)cn1	none
O=C(CSc1nc2ccccc2s1)NC1CCCC1	FXIIa inh 1536 42
Cc1c(NC(=O)CSc2nc3ccccc3s2)c(=O)n(-c2ccccc2)n1C	FXIIa inh 1536 45
Fc1ccc(Nc2ccc3ccccc3n2)c(F)c1	hK5 inh 47, FXIa inh 1536 104
Clc1ccc(-c2ccc(CNCC3CCCO3)o2)cc1 (stereo not given)	none
O=C(c1cccc(Cl)c1)N1CCN(Cc2ccccc2F)CC1	hK5 inh 94
CN(C)c1ccc(/C=N/NC(=O)CCCCCNC(=O)c2ccccc2)cc1	hK5 inh 79.9
CCO/N=C(\C)c1c(O)c(CC)c(-c2ccccc2)n(-c2ccccc2)c1=O	none
O=C(N[C@H](C(=O)O)c1ccccc1)C1CCC(Cn2nnc3ccccc3c2=O)CC1 (stereo not given in full)	FXIIa inh 1536 43
COc1cccc(-c2nc3ccccc3c(=O)o2)c1	Thrombin inh 65
COc1cc(OC)cc(C(=O)N2CCN(Cc3ccccc3C(F)(F)F)CC2)c1	FXIIa inh 1536 40
C/C(=N\OC(=O)NC(C)C)c1sc(-c2ccccc2)nc1C	none

From PubChem BioAssay
